# This is a sample that favours compounds with a hit; in the whole collection about 3.7% have one here.
# hERG protect: shields human hERG channel from block by proarrhythmic agents; Q12809; CHO-hERG, FluxOR thallium flux, dofetilide IC70 present; activation (rescue from dofetilide block), less the hit threshold, % at 10 µM; actives 0.51% (n = 310,000);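 active = activation above the mean of controls blocked by dofetilide plus 5 SD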;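 note: thallium influx through hERG after potassium depolarization seen as dye fluorescence rise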
# KCNK9 block: blocks the human KCNK9 two-pore domain potassium channel. actives 1.2% (n = 310,000). B-score at 10 µM. HEK293 KCNK9, FluxOR thallium flux fluorescence; active compounds read low. AID 488922. Q9NPC2;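 active = ratio B-score over 3 SD below the library mean, with starting fluorescence within 5 SD of its mean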;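 note: negative B-score means less thallium flux so channel inhibition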
# Target sequence (Q9NPC2 whole entry, looked up, the tested form may be a part): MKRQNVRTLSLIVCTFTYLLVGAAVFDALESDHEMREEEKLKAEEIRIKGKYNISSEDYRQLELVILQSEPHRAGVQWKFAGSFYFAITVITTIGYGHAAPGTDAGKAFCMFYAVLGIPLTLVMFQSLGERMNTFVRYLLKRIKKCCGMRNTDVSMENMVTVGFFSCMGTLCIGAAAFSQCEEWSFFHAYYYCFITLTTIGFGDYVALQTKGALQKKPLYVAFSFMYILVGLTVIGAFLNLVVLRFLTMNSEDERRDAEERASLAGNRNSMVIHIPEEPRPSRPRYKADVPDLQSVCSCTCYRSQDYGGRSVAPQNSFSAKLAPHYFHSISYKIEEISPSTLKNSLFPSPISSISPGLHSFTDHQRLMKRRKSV
# KCNQ1 act: potentiates or activates the human KCNQ1 potassium channel; P51787; CHO-K1 KCNQ1, thallium flux FluxOR fluorescence; active compounds read high; B-score at 10 µM; actives 0.35% (n = 310,000);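 active = fluorescence ratio B-score, a plate-corrected score, at least three library SD, with initial intensity B-score within 5 SD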
#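 Medium – assay buffer, equal DMSO in all wells · Material – CHO-K1 cell line with stable KCNQ1 potassium channel expression · Signal – kinetic FluxOR thallium fluorescence, 10-s 1-Hz baseline, 110-s post-stimulus read · Compound – single concentration per compound, DMSO matched to controls · Schedule – 37 °C overnight plating, 90-min dark dye load, 20-min compound pretreatment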
# KCNK3 block: human KCNK3 channel inhibition, primary screen; CHO-KCNK3 thallium flux, FluxOR fluorescence; active compounds read low; B-score at 10 µM; actives 0.84% (n = 340,000);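 active = B-score under library mean minus 4 SD, starting fluorescence ratio at most library mean plus 5 SD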;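 note: more negative B-score means stronger inhibition of thallium flux through KCNK3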
# KCNQ1 block: inhibitors of human KCNQ1 potassium channel. P51787. B-score at 10 µM. actives 1.3% (n = 310,000). CHO-K1 KCNQ1, FluxOR thallium flux fluorescence; active compounds read high. AID 2642;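 active = compounds whose thallium flux B-score, printed positive for inhibition, exceeds three library SD while starting fluorescence stays within three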;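 note: channel opened by potassium depolarization with thallium stimulus after 20 min compound exposure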
# Kir21 inh: Kir2.1 (mouse) channel inhibition; actives 0.85% (n = 310,000); HEK293-Kir2.1, FluxOR thallium flux fluorescence; active compounds read low; B-score at 10 µM; P35561;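 active = fluorescence ratio B-score at or below minus 3 SD of library scores, with starting-brightness B-score within 2 SD, cut at about -4.2 in these data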;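 note: channel flux triggered by added potassium and thallium sulfate stimulus; B-score of peak minus minimum fluorescence over baseline after thallium stimulus; more negative B-score means stronger Kir2.1 block with less thallium influx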
# KCNK9 block conf: confirmation of human KCNK9 potassium channel inhibitors. HEK293 KCNK9 cells, FluxOR thallium flux fluorescence. inhibition, % at 10 µM. actives 43% (n = 4,900). AID 492992. shares compounds with KCNK9 block;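 active = thallium signal inhibited by more than 5 SD of the compound-free buffer control wells, on both duplicate plates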
# Kir21 sel: selectivity of KCNK9 modulators against mouse Kir2.1; shares compounds with KCNK9 block; Kir2.1 cells, FluxOR thallium flux fluorescence; inhibition, % at 10 µM; actives 4% (n = 4,900); AID 492993;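 active = thallium signal drop more than 5 SD beyond the mean of the no-compound control wells, seen in both duplicate plates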;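 note: signal is fluorescence rise after thallium addition divided by baseline fluorescence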
# KCNK9 uninduced: non-induced cell nonspecific activity of KCNK9 modulators; actives 40% (n = 4,900); non-induced KCNK9-HEK293, FluxOR thallium flux; AID 492997; inhibition, % at 10 µM; shares compounds with KCNK9 block;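 active = thallium signal drop beyond 5 SD of the untreated control mean, on both duplicate plates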
# Hits are given with their value; - = inactive; . = not tested or not shown.
SMILES,hERG protect,KCNK9 block,KCNQ1 act,KCNK3 block,KCNQ1 block,Kir21 inh,KCNK9 block conf,Kir21 sel,KCNK9 uninduced
O=C(c1cccs1)C1CCCN(Cc2nc(Cc3ccccc3F)no2)C1 (stereo not drawn),-,-,-,-,-,-,-,-,-
Cc1cccc2sc(NNC(=O)c3ccc(S(=O)(=O)N4CCc5ccccc5C4)cc3)nc12,-,-,-,-,-,-,-,-,-
O=S(=O)(c1ccc2ccccc2c1)N1CCc2ccccc21,-,-,-,-,-,-,.,.,.
CCOC(=O)/C(=N\Nc1ccc(Br)cc1)N1CC(C)OC(C)C1 (stereo not drawn),-,-18.4,-,-,-,-,75.0%,-,43.5%
O=C(O)c1ccc(N=NNc2cccc([N+](=O)[O-])c2)cc1,-,-,-,-,-,-,.,.,.
COc1ccccc1Nc1nnc(SCC2CCCCO2)s1 (stereo not drawn),-,-,-,-,-,-,.,.,.
Cc1cccc(N2CCN(Cc3nc(-c4ccccc4Cl)oc3C)CC2)n1,-,-,-,-,-,-,-,-,-
CCc1cc(C(c2ccc(OC)c(OC)c2)N2CCOCC2)c(NC(=O)c2ccccc2)s1 (stereo not drawn),-,-,-,-,-,-,-,-,-
COc1cc(C)ccc1OCc1cc(C(=O)N2CCN(C)C[C@@H]2c2ccccc2)no1,-,-,-,-,-,-,.,.,.
O=C(c1ccccc1)c1ccc(OCCOCCN2CCN(Cc3ccccc3)CC2)cc1,-,-,-,-,-,-,-,-,-
Cc1ccc(S(=O)(=O)N(C)C)cc1NC(=S)N(C)C1CCN(C)CC1,-,-,-,-,-,-,.,.,.
CC(C)n1cc(CN2CCCC(CNS(=O)(=O)c3cccc4cccnc34)C2)cn1 (stereo not drawn),-,-,-,-,-,-,.,.,.
Cc1cccc2sc(N(CCCN(C)C)C(=O)c3sc4ccccc4c3Cl)nc12,.,.,.,-,.,.,.,.,.
COc1ccc(/C=C/C(=O)Oc2ccc(C)c(C)c2)cc1OC,-,-,-,-,-,-,-,-,-
Cc1sc2ncnc(SCC(=O)NCC3CCCO3)c2c1C (stereo not drawn),.,.,.,-,.,.,.,.,.
COc1ccc(N2CCN(Cc3cc4c(cc3Br)OCCO4)CC2)cc1,-,-,-,-,-,-,-,-,-
O=C(/C=C/NNC(=O)c1cccc(Br)c1)c1cccc(Br)c1,-,-9.02,-,-8.97,-,-,38.0%,-,34.5%
CC(C)Oc1cccc(C(=O)C2CCCN(C(=O)c3ccsc3)C2)c1 (stereo not drawn),-,-,-,-,-,-,-,-,-
CCc1cc(C(=O)N2CCCC(N3CCN(c4cccc(C(F)(F)F)c4)CC3)C2)n(C)n1 (stereo not drawn),-,-,-,-,-,-,-,-,-
Cc1nc(=S)n(-c2ccccc2)[nH]1,-,-,-,-,-,-,.,.,.
Cc1cccc2sc(N(CCCN(C)C)C(=O)c3ccc(C(=O)c4ccccc4)cc3)nc12,-,-,-,-,-,-,-,-,-
Cc1cc(C)c(S(=O)(=O)c2ccc(C(C)(C)C)cc2)c(Cl)n1,-,-,-,-,-,-,-,-,-
Cc1c(N=Nc2c(-c3ccc([N+](=O)[O-])cc3)[nH]n(C(N)=S)c2=O)cccc1[N+](=O)[O-],.,.,.,-,.,.,.,.,.
CC(C)(C)n1nnnc1C(c1ccc(F)cc1)N(Cc1ccc(F)cc1)Cc1ccco1 (stereo not drawn),-,-15,-,-,7,-,71.5%,-,40.0%
COc1ccc(CN(C)C(=O)c2ccc(Oc3ccccc3)cc2)cc1F,-,-,-,-,-,-,.,.,.
SMILES,hERG protect,KCNK9 block,KCNQ1 act,KCNK3 block,KCNQ1 block,Kir21 inh,KCNK9 block conf,Kir21 sel,KCNK9 uninduced
Cn1c(SCc2ccccc2)nnc1-c1ccc(O)cc1,-,-,-,-,-,-,.,.,.
CCc1nc(Sc2nnnn2-c2ccccc2)c2c3c(sc2n1)CCCC3,-,-,-,-,-,-,-,-,-
CC(C)NC(=O)c1c(CSc2ccc(Cl)cc2)noc1C(=O)NCc1ccccc1,-,-,-,-,-,-,-,-,-
CC(=O)Nc1nc(=O)c2ccccc2s1,-,-,-,-,-,-,.,.,.
COc1ccc(C(=O)/C=C/NCc2ccc(C)cc2)cc1,-,-,-,-,-,-,-,-,-
Cc1c(Cl)cnc(NC(=O)CSc2n[nH]c(N)n2)c1Cl,.,.,.,-,.,.,.,.,.
CCOC(=O)c1c(NC(=O)c2cc(C)on2)c2cc([N+](=O)[O-])ccc2n1C,-,-,-,.,-,-,.,.,.
Cc1cc(OCc2cc(C(=O)N3CCN(CC4CC4)CC3)no2)cc(C)c1Cl,-,-,-,-,-,-,.,.,.
COc1ccc(-n2c(SCC(=O)Nc3ccc(Cl)cc3)nc(O)c(Cc3ccccc3)c2=O)cc1,-,-,-,-,-,-,-,-,-
CC1CC(=O)NC(=O)N1Cc1ccccc1 (stereo not drawn),.,.,.,-,.,.,.,.,.
COc1cc(/C=C(\C#N)C(=O)NCCc2ccccc2)cc(OC)c1O,-,-,-,-,-,-,.,.,.
CC(=NNc1nc2ccccc2s1)c1ccncn1,.,.,.,-,.,.,.,.,.
Cc1ccc(NC(=S)NCCSc2ccc(Cl)cc2)c(C)c1,-,-,-,-,-,-,.,.,.
O=C(CN1CCc2cc3c(cc2C1)OCCCO3)Nc1cccc(Br)c1,-,-,-,-,-,-,-,-,-
CC1CN(C(=O)C(C)Sc2nc3ccccc3s2)CC(C)O1 (stereo not drawn),-,-,-,-,-,-,.,.,.
CCOc1ccc(CCNC(=O)CCOc2cc(C)ccc2C)cc1OCC,-,-,-,-,-,-5.1,-,-,34%
CCOC(=O)N1CCN(C(=O)CSc2ccc(-c3ccc(OC)cc3)nn2)CC1,-,-,-,-,-,-,.,.,.
O=C1CC(N2CCC(Cc3ccccc3)CC2)C(=O)N1CCc1ccccc1 (stereo not drawn),-,-,-,-,-,-,-,-,-
Cc1ccc(NC(=O)O/N=C2\CCCCC2c2ccc([N+](=O)[O-])cc2[N+](=O)[O-])cc1 (stereo not drawn),-,-10.2,-,-,-,-,65.0%,-,32.0%
CCCCCCCOC1(c2ccccc2)OC(=O)c2ccccc21 (stereo not drawn),-,-15.9,-,-,-,-,69.5%,-,48.5%
CCC1CCCCN1C(=O)CCNS(=O)(=O)c1ccc2c(c1)oc(=O)n2C (stereo not drawn),-,-,-,-,-,-,.,.,.
COc1ccc(CNC(=O)CN(C(=O)c2csnn2)c2cccc3ccccc23)cc1,-,-,-,-,-,-,.,.,.
O=C(CSc1nc2ccccc2[nH]1)N1CCCCC1,-,-,-,-,-,-,.,.,.
COc1cccc(CN2CCN(C(=O)c3cc(-c4ccccn4)nc4ccc(Cl)cc34)CC2)c1,-,-,-,-,-,-,-,-,-
CCOC(=O)/C(=N\Nc1ccccc1Cl)N(C)C1CCCCC1,-,-8.81,-,-,-,-,63.5%,-,49.5%
Cc1ccc2c(CC(=O)N3CCN(S(=O)(=O)c4ccccc4)CC3)coc2c1,.,.,.,-,.,.,.,.,.

# High-throughput results from PubChem BioAssay.
